Assay [1] relates to HT-29. Description: Compound was evaluated in vitro for its inhibitory activity againstHT-29 and BE human colon carcinoma cell line using MTT assay. Type of assay: functional, cell-based. Put shortly: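 HT-29 and BE colon cells were pre-grown 12 h in EMEM with 1% glutamine and 15% FCS, then exposed to drug or vehicle for 2 days. Cells were released with pronase and growth was read by MTT tetrazolium reduction. ID50 (μM) was taken from the percentage growth versus dose curve.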
In general terms: Formazan colour is commonly taken as a measure of viable cells.

Assay [2] relates to HT-29. Description: Compound was evaluated in vitro for its inhibitory activity againstHT-29 and BE human colon carcinoma cell line using Coulter counter assay. Type of assay: functional, cell-based. Put shortly: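 HT-29 and BE human colon cells were grown 12 h in EMEM with 1% glutamine and 15% fetal calf serum. Drug or solvent was added (final solvent ≤1.0%) for a further 2 days. Cells were released with pronase and Coulter counted. ID50 (μM) was taken from the percentage growth versus dose curve, with vehicle controls.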

Assay [3] deals with L1210. Description: Compound was evaluated in vitro for its inhibitory activity against L1210/DDP leukemia cell line using MTT assay. Type of assay: functional, cell-based. The settings on record: Mus musculus. Put shortly: (§1)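 L1210 or L1210/DDP cells were dosed as for counting (48 h continuous, or 2-h pulse then 46 h), with vehicle controls. Growth was read by mitochondrial reduction of tetrazolium (MTT), modified Mosmann method. ID50 (μM) was taken from the percentage growth versus dose curve; single determinations, ranges, or mean ± range of 2–4.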

The subject of assay [4] is L1210. As to the kind of experiment: Compound was evaluated in vitro for its inhibitory activity against L1210/DDP leukemia cell line using Coulter counter assay. Type of assay: functional, cell-based. Particulars: Mus musculus. The essentials:
(§2)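 Log-phase murine L1210 or cisplatin-resistant L1210/DDP cells, drug in ethanol, ethanol/DMSO or DMF (final solvent ≤1.0%) with vehicle-only controls. Exposure was continuous for 48 h, or 2 h followed by 46 h growth. Cells were counted on a Coulter counter. ID50 (μM) was read from the percentage growth versus dose curve; single determinations, ranges, or mean ± range of 2–4.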

The test system of assay [5] is L1210. As to the kind of experiment: Compound was evaluated in vitro for its inhibitory activity against L1210 leukemia cell line using […]. Type of assay: functional, cell-based. Particulars: Mus musculus. The essentials: as §1
For assay [6], the system named is L1210. As to the kind of experiment: Compound was evaluated in vitro for its inhibitory activity against L1210 leukemia cell line using Coulter counter assay. Type of assay: functional. Particulars: Mus musculus. The essentials: as §2
Assay [7] has as its system P388/DDP. As to the kind of experiment: Mean survival time of treated animals compared with those of control animals expressed as percentage T/C was determined against murine leukemia P388/DDP (cisplatin resistant) implanted mouse at the dose of 113 umol/kg. Type of assay: functional. The essentials:
(§3)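 Groups of six BDF1 mice were injected ip on day 0 with 10^6 P388, 5 × 10^6 P388/DDP or 10^5 L1210 cells. Pt compounds in 1% Tween-20/saline (1:9) were given ip on days 1, 5 and 9 at five doses spanning a 16-fold range. Controls were untreated or vehicle-only. Mice were observed 30–60 days; %T/C is treated versus control mean survival time.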

The subject of assay [8] is L1210. As to the kind of experiment: Mean survival time of treated animals compared with those of control animals expressed as percentage T/C was determined against murine leukemia L1210 implanted mouse at the dose of 113 umol/kg. Type of assay: functional. Put shortly:
as §3

For assay [9], the system named is P388. As to the kind of experiment: Mean survival time of treated animals compared with those of control animals was determined against murine leukemia P388 implanted mouse at the dose of 113 umol/kg. Type of assay: functional. The essentials:
as §3

For assay [10], the system named is P388/DDP. Description: Mean survival time of treated animals compared with those of control animals expressed as percentage T/C was determined against murine leukemia P388/DDP (cisplatin resistant) implanted mouse at the dose of 20 umol/kg. Type of assay: functional. The essentials: as §3
Assay [11] deals with P388. As to the kind of experiment: Mean survival time of treated animals compared with those of control animals expressed as percentage. T/C was determined against murine leukemia P388 implanted mouse at the dose of 20 umol/kg. Type of assay: functional. Put shortly:
as §3

Assay [12] concerns P388. As to the kind of experiment: Mean survival time of treated animals compared with those of control animals expressed as percentage. T/C was determined against murine leukemia P388 implanted mouse at the dose of 140 umol/kg. Type of assay: functional. Put shortly:
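BDF1 mice (six per group) inoculated ip with 10^6 P388 leukemia cells on day 0; Pt compounds given ip on days 1, 5 and 9 in 1% Tween-20/saline (1:9), five doses over a 16-fold range including the maximum tolerated dose. Untreated/vehicle negative controls; 5-fluorouracil (50 mg/kg) positive control. Animals observed 30–60 days; %T/C = mean survival time treated vs control.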

The term T/C denotes the ratio of treated to control.

On to “1-[2-(1-pyridiniumyl)-1,3-di(2,3,5,6-tetrafluorophenyl)tetrahydro-1H-2-imidazolyl]pyridinium (platinumcomplex)”, for which the ID50 was found to be 1100 nM with HT-29 [1]; 1000 nM in the assay on HT-29 [2]; 1400 nM in the assay with L1210 [3]; 1000 nM in the assay with L1210 [4]; 1600 nM in the assay on L1210 [5]; 1200 nM in the assay with L1210 [6]. Further, the results for the T/C in the assay with P388/DDP [7], in the assay with L1210 [8] and in the assay on P388 [9] were 115%, 172% and 206%, respectively.
For CISPLATIN, the ID50 with HT-29 [2] amounted to 700 nM; in the assay on L1210 [3], 20300 nM; in the assay on L1210 [4], 6700 nM; with L1210 [5], 1100 nM; in the assay on L1210 [6], 600 nM. Moreover, the T/C in the assay on P388/DDP [10] amounted to 122%; in the assay with P388 [11], 248%.
`Fc1cc(F)c(F)c(NCCNc2c(F)c(F)cc(F)c2F)c1F`: the IC50 with L1210 [6] (read-out: ID50 (the source's name)) was determined as 37000 nM. In addition, the T/C with P388 [12] is on record as 108%.

The values are drawn from ChEMBL document CHEMBL1126252, “cis-bis(pyridine)platinum(II) organoamides with unexpected growth inhibition properties and antitumor activity” (1992).
